Reference: ChEMBL document CHEMBL1136653, “Discovery of a potent and selective agonist of the prostaglandin EP4 receptor” (Bioorg Med Chem Lett, 2003)

Experiments:
[1] = biological target: T1, Prostaglandin E2 receptor EP3 subtype (Homo sapiens, UniProt P43115); experiment: Binding affinity towards EP3 receptor expressed in HEK293 ebna cells recombinantly expressing the corresponding human prostanoid cDNAs; format: cell-based
T1 sequence (P43115 whole entry): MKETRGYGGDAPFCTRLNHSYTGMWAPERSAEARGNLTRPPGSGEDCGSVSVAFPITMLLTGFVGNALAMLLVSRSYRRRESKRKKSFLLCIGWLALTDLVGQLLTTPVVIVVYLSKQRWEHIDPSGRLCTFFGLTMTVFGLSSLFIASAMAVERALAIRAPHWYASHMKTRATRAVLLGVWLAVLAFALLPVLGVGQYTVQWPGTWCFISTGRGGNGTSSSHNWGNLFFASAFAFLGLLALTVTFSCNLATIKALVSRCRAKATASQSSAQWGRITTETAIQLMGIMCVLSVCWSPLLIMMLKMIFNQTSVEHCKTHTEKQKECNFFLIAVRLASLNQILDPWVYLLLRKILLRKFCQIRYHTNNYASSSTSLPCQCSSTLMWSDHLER
How it was run: (§1)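 Competition binding used membrane preparations, not intact cells, from HEK293ebna cells expressing each recombinant human prostanoid receptor cDNA.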

[2] = biological target: Prostaglandin F2-alpha receptor (Homo sapiens, UniProt P43088); experiment: Binding affinity towards FP receptor expressed in HEK293 ebna cells recombinantly expressing the corresponding human prostanoid cDNAs; format: cell-based; how it was run: as §1
Thromboxane A2 receptor = biological target: T2, Thromboxane A2 receptor (Homo sapiens, UniProt P21731); experiment: Binding affinity towards TP receptor expressed in HEK293 ebna cells recombinantly expressing the corresponding human prostanoid cDNAs; format: cell-based; how it was run: as §1
T2 sequence (P21731 whole entry): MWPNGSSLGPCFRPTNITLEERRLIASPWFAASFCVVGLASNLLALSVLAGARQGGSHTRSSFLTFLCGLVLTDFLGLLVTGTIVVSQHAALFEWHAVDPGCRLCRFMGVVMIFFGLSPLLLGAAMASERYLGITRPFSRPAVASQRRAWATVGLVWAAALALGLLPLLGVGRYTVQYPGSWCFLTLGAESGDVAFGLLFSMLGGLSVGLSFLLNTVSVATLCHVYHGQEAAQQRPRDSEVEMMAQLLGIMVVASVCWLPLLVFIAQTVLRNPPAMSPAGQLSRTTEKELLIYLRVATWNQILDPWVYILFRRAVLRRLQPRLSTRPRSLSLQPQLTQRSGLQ

[3] = biological target: Prostaglandin E2 receptor EP2 subtype (Homo sapiens, UniProt P43116); experiment: Binding affinity towards EP2 receptor expressed in HEK293 ebna cells recombinantly expressing the corresponding human prostanoid cDNAs; format: cell-based; how it was run: as §1
[4] = biological target: T3, Prostaglandin D2 receptor (Homo sapiens, UniProt Q13258); experiment: Binding affinity towards DP receptor expressed in HEK293 ebna cells recombinantly expressing the corresponding human prostanoid cDNAs; format: cell-based; how it was run: as §1
T3 sequence (Q13258 whole entry): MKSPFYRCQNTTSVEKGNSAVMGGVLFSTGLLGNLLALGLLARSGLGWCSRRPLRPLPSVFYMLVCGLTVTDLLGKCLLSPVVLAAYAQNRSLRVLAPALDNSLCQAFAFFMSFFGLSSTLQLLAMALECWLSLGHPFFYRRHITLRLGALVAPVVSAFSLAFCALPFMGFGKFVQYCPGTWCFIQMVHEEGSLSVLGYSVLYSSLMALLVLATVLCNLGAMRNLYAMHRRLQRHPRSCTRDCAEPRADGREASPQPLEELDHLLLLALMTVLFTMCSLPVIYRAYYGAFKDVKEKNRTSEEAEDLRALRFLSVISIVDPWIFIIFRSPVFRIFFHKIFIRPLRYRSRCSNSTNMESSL

[5] = biological target: T4, Prostaglandin E2 receptor EP1 subtype (Homo sapiens, UniProt P34995); experiment: Binding affinity towards EP1 receptor expressed in HEK293 ebna cells recombinantly expressing the corresponding human prostanoid cDNAs; format: cell-based; how it was run: as §1
T4 sequence (P34995 whole entry): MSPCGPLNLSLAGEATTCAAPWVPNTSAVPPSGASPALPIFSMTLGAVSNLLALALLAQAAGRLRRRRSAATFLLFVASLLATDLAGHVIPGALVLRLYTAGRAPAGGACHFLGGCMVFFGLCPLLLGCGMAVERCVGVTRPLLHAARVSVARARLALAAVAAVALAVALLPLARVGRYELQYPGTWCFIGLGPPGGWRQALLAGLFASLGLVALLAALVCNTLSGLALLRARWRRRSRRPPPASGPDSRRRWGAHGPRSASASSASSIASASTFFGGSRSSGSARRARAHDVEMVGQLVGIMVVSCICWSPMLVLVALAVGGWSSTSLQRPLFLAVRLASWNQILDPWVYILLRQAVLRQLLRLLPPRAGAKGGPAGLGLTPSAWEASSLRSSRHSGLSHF

Prostacyclin receptor = Prostacyclin receptor (Homo sapiens, UniProt P43119); experiment: Binding affinity towards IP receptor expressed in HEK293 ebna cells recombinantly expressing the corresponding human prostanoid cDNAs; format: cell-based; how it was run: as §1
[6] = biological target: T5, Prostaglandin E2 receptor EP4 subtype (Homo sapiens, UniProt P35408); experiment: Binding affinity towards EP4 receptor expressed in HEK293 ebna cells recombinantly expressing the corresponding human prostanoid cDNAs; format: cell-based
[7] = biological target: T5, Prostaglandin E2 receptor EP4 subtype; experiment: EP4 agonist potency utilizing a stable clone of pSV40-EP4 transfected into HEK293 cells expressing EP4 receptor; format: functional, cell-based
How it was run: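 A HEK293 stable clone carried pSV40-EP4 at about 50 fmol/mg receptor. Whole-cell cAMP assay: 1×10⁵ cells per sample were suspended in 0.2 mL HBSS with 2 mM IBMX. Compound or PGE₂ was given in DMSO at a constant final 1.8% (v/v). Incubation ran 10 min at 37 °C and was stopped by 3 min in boiling water. cAMP was read by [¹²⁵I]cAMP scintillation proximity assay.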

[8] = biological target: T5, Prostaglandin E2 receptor EP4 subtype; experiment: Inhibitory activity against human EP4 receptor expressed in HEK293 ebna cells; format: cell-based
[9] = Half-life after intravenous dose in rat; format: ADME, organism-based; conditions: in vivo

Sequence of Prostaglandin E2 receptor EP2 subtype (P43116 whole entry): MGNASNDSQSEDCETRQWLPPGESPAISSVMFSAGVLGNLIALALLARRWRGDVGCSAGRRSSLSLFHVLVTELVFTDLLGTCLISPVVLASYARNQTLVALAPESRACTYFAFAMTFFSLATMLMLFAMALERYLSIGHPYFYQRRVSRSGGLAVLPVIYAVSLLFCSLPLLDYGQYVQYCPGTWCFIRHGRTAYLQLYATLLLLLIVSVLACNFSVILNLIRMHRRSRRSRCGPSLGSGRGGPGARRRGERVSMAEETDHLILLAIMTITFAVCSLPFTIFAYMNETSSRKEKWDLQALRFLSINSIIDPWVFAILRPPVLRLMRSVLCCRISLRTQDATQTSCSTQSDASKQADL
Sequence of Prostacyclin receptor (P43119 whole entry): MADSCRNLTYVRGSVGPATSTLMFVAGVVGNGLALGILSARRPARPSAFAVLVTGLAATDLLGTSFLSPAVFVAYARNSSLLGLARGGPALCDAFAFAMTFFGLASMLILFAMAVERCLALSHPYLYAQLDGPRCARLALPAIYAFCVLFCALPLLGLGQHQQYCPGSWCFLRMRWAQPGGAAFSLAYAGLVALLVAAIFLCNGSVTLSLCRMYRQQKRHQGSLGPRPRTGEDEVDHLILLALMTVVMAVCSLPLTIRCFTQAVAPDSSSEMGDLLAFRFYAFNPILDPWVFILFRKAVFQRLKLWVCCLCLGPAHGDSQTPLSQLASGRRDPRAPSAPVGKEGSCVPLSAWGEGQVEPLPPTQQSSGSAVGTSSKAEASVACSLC
T5 sequence (P35408 whole entry): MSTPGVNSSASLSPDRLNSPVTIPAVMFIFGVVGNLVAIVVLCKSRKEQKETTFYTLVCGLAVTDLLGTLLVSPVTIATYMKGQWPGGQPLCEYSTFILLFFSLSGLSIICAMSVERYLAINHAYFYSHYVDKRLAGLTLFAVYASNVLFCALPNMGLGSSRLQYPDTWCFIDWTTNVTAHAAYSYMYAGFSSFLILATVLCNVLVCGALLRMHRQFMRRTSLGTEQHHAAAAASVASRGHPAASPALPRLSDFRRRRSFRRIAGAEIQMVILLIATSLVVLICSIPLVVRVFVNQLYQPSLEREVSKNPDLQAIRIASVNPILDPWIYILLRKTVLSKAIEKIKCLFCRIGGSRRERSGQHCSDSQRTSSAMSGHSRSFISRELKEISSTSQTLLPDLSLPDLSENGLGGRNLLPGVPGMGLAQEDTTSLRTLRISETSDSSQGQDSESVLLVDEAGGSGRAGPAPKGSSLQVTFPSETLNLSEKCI
Sequence of Prostaglandin F2-alpha receptor (P43088 whole entry): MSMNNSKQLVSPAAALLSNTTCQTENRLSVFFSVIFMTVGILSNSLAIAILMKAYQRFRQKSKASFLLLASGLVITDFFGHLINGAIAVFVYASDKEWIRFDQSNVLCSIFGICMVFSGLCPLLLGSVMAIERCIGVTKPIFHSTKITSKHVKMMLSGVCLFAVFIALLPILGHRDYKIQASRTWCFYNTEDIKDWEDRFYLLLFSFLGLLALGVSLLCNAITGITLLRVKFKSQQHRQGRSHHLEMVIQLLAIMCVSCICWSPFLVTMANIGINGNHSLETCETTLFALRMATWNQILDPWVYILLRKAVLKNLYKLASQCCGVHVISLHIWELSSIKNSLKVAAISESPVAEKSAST

SMILES	Ki [1] [µM]	Ki [2] [µM]	Ki (Thromboxane A2 receptor) [µM]	Ki [3] [µM]	Ki [4] [µM]	Ki [5] [µM]	Ki (Prostacyclin receptor) [µM]	Ki [6] [µM]	EC50 [7] [µM]	IC50 [8] [µM]	half-life [9] [min]
CC(O)(/C=C/[C@H]1CCC(=O)N1CCCCCCC(=O)O)Cc1ccccc1 (some centres not stated)	> 13	> 13	> 13	> 13	> 13	> 13	> 13	2.1			
COCc1cccc(CC(O)/C=C/[C@H]2CCC(=O)N2CCCCCCC(=O)O)c1 (some centres not stated)	> 13	> 13	> 13	> 13	> 13	> 13	> 13	0.0036			
CCCCCC(O)CC[C@H]1CCC(=O)N1CCCCCCC(=O)O (some centres not stated)	0.7	> 13	> 13	4.05	> 13	> 13	> 13	0.028			
CCCCCC(O)CCC1CCC(=O)N1CCCCCCC(=O)O (configuration not stated)	2	> 13	> 13	3	> 13	> 13	> 13	0.035			
O=C(O)CCCCCCN1C(=O)CC[C@@H]1/C=C/C(O)C1CCCCC1 (some centres not stated)	> 13	> 13	> 13	> 13	> 13	> 13	> 13	3.5			
O=C1CC[C@H](/C=C/[C@@H](O)Cc2ccccc2)N1CCCCCCc1nnn[nH]1.O=C1CC[C@H](/C=C/[C@H](O)Cc2ccccc2)N1CCCCCCc1nnn[nH]1	> 13	> 13	> 13	> 13	> 13	> 13	> 13	0.0025			
COC(=O)CSCCCCN1C(=O)CC[C@@H]1/C=C/C(O)Cc1ccccc1 (some centres not stated)	> 13	> 13	> 13	> 13	> 13	> 13	> 13	0.443			
O=C1CC[C@H](/C=C/[C@H](O)Cc2ccccc2)N1CCCCCCc1nnn[nH]1	> 13	> 13	> 13	> 13	> 13	> 13	> 13	0.23			
CCCCCC(O)/C=C/[C@@H]1CCC(=O)N1CCCCCCC(=O)O (some centres not stated)	1.22	> 13	> 13	> 13	> 13	> 13	> 13	1.41			
O=C1CC[C@H](/C=C/[C@@H](O)Cc2ccccc2)N1CCCCCCc1nnn[nH]1	> 13	> 13	> 13	> 13	> 13	> 13	> 13	0.0012	0.0025	0.0014	
O=C(O)CSCCCCN1C(=O)CC[C@@H]1/C=C/C(O)Cc1ccccc1 (some centres not stated)	> 13	> 13	> 13	> 13	> 13	> 13	> 13	0.013			
CCCCCC(O)CC[C@@H]1CCC(=O)N1CCCCCCC(=O)O (some centres not stated)	2.32	> 13	> 13	3.61	> 13	> 13	> 13	1.11			
O=C(O)CCCCCCN1C(=O)CC[C@@H]1/C=C/C(O)C1(c2ccccc2)CC1 (some centres not stated)	3.34	> 13	> 13	> 13	> 13	> 13	> 13	0.012			
CC(C)(c1ccccc1)C(O)/C=C/[C@H]1CCC(=O)N1CCCCCCC(=O)O (some centres not stated)	10.6	> 13	> 13	> 13	> 13	> 13	> 13	0.062			
O=C(O)CCCCCCN1C(=O)CC[C@@H]1/C=C/C(O)Cc1ccccc1 (some centres not stated)	> 13	> 13	> 13	> 13	> 13	> 13	> 13				< 20
O=C1CC[C@H](/C=C/C(O)Cc2ccccc2)N1CCCCSc1nnn[nH]1 (some centres not stated)	> 13	> 13	> 13	> 13	> 13	> 13	> 13	0.243			
O=C(O)CCSCCCCN1C(=O)CC[C@@H]1/C=C/C(O)Cc1ccccc1 (some centres not stated)	> 13	> 13	> 13	> 13	> 13	> 13	> 13	0.14			
O=C1CC[C@H](/C=C/C(O)Cc2ccccc2)N1CCCCSCc1nn[nH]n1 (some centres not stated)	> 13	> 13	> 13	> 13	> 13	> 13	> 13	0.066			
O=C(O)CCCCCCN1C(=O)CC[C@@H]1/C=C/C(O)CCc1ccccc1 (some centres not stated)	2.01	> 13	> 13	> 13	> 13	> 13	> 13	0.102			
CCCCCC(O)/C=C/[C@H]1CCC(=O)N1CCCCCCC(=O)O (some centres not stated)	0.419	> 13	> 13	6.68	> 13	> 13	> 13	0.006			
